Measurements published in ChEMBL document CHEMBL3992547, “Antimicrobial activity of rhodanine-3-acetic acid derivatives” (Bioorg Med Chem, 2017).
In brackets after ≈: the same amount, converted by molar mass. Activity calls are given as the source filed them. The rule behind the calls is not given here.

How the values were obtained:
[1] = test system: Mycobacterium tuberculosis; experiment: Antimycobacterial activity against Mycobacterium tuberculosis H37Rv 331/88 measured after 14 days by micromethod; format: functional; details: H37Rv 331/88, 336 h
[2] = test system: Mycobacterium avium; experiment: Antimycobacterial activity against Mycobacterium avium 330/88 measured after 14 days by micromethod; format: functional; details: 330/88, 336 h
[3] = test system: Pseudomonas aeruginosa; experiment: Antibacterial activity against Pseudomonas aeruginosa CCM 1961 up to 500 uM incubated for 24 to 48 hrs under dark condition by microdilution broth assay; format: functional
How it was run: (§1)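 Broth microdilution per M07-A07, modified, in Mueller-Hinton broth adjusted to pH 7.4 (±0.2). Inoculum is prepared in sterile water to McFarland 0.5 (1.5 × 10⁸ CFU/mL). Plates are incubated in the dark at 35 °C in humid air. MIC is read after 24 and 48 h as at least 95% growth reduction versus control (IC₉₅).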

[4] = test system: Klebsiella pneumoniae; experiment: Antibacterial activity against ESBL positive Klebsiella pneumoniae J 14368/08 up to 500 uM incubated for 24 to 48 hrs under dark condition by microdilution broth assay; format: functional; how it was run: as §1
[5] = test system: Mycobacterium kansasii; experiment: Antimycobacterial activity against Mycobacterium kansasii isolate 235/80 after 21 days by micromethod; format: functional; details: isolate 235/80, 504 h
[6] = test system: Mycobacterium kansasii; experiment: Antimycobacterial activity against Mycobacterium kansasii isolate 6509/96 after 14 days by micromethod; format: functional; details: isolate 6509/96, 336 h
[7] = Solubility of the compound in Sula's semisynthetic medium up to 1 mM; format: physicochemical
[8] = test system: Lichtheimia corymbifera; experiment: Antifungal activity against Absidia corymbifera 272 after 24 to 48 hrs hrs by microdilution broth assay; format: functional
How it was run: (§2)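 Broth microdilution per CLSI M27-A3 and M38-A2 in RPMI 1640 with glutamine, buffered to pH 7.0 with MOPS. Compounds are diluted in DMSO. Final inoculum is 5 × 10³ CFU/mL for yeasts and 0.5–5 × 10⁴ CFU/mL for moulds. Plates are incubated in the dark at 35 °C in humid air and read visually and/or at 540 nm after 24 and 48 h. MIC is ≥80% growth reduction (IC₈₀) for yeasts and ≥50% (IC₅₀) for filamentous fungi.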

[9] = test system: Pichia kudriavzevii; experiment: Antifungal activity against Candida krusei E28 after 24 to 48 hrs hrs by microdilution broth assay; format: functional; how it was run: as §2
[10] = test system: Mycobacterium tuberculosis; experiment: Antimycobacterial activity against Mycobacterium tuberculosis H37Rv 331/88 measured after 21 days by micromethod; format: functional; details: H37Rv 331/88, 504 h
[11] = test system: Mycobacterium kansasii; experiment: Antimycobacterial activity against Mycobacterium kansasii isolate 235/80 after 14 days by micromethod; format: functional; details: isolate 235/80, 336 h
[12] = test system: Mycobacterium kansasii; experiment: Antimycobacterial activity against Mycobacterium kansasii isolate 6509/96 after 7 days by micromethod; format: functional; details: isolate 6509/96, 168 h
[13] = test system: Klebsiella pneumoniae; experiment: Antibacterial activity against Klebsiella pneumoniae D 11750/08 up to 500 uM incubated for 24 to 48 hrs under dark condition by microdilution broth assay; format: functional; how it was run: as §1
[14] = test system: Mycobacterium avium; experiment: Antimycobacterial activity against Mycobacterium avium 330/88 measured after 21 days by micromethod; format: functional; details: 330/88, 504 h
[15] = test system: Mycobacterium kansasii; experiment: Antimycobacterial activity against Mycobacterium kansasii isolate 235/80 after 7 days by micromethod; format: functional; details: isolate 235/80, 168 h
[16] = test system: Mycobacterium kansasii; experiment: Antimycobacterial activity against Mycobacterium kansasii isolate 6509/96 after 21 days by micromethod; format: functional; details: isolate 6509/96, 504 h
[17] = test system: Staphylococcus epidermidis; experiment: Antibacterial activity against Staphylococcus epidermidis H 6966/08 incubated for 24 hrs under dark condition by microdilution broth assay; format: functional; details: H 6966/08, 24 h; how it was run: as §1
[18] = test system: Escherichia coli; experiment: Antibacterial activity against Escherichia coli CCM 4517 incubated for 48 hrs under dark condition by microdilution broth assay; format: functional; details: CCM 4517, 48 h; how it was run: as §1
[19] = test system: Staphylococcus aureus; experiment: Antibacterial activity against methicillin-resistant Staphylococcus aureus H 5996/08 incubated for 48 hrs under dark condition by microdilution broth assay; format: functional; details: H 5996/08, 48 h
How it was run: (§3)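 Microdilution broth method modified per M07-A07, in Mueller-Hinton broth adjusted to pH 7.4 (±0.2). Inoculum made in sterile water to 0.5 McFarland (1.5 × 10⁸ CFU/mL). Plates incubated in the dark at 35 °C in a humid atmosphere, with reads at 24 and 48 h. MIC taken as at least 95% growth reduction (IC₉₅) versus control.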

[20] = test system: Staphylococcus aureus; experiment: Antibacterial activity against Staphylococcus aureus CCM 4516/08 incubated for 48 hrs under dark condition by microdilution broth assay; format: functional; details: CCM 4516/08, 48 h; how it was run: as §1
[21] = test system: Enterococcus; experiment: Antibacterial activity against Enterococcus sp. J 14365/08 incubated for 24 hrs under dark condition by microdilution broth assay; details: J 14365/08, 24 h
[22] = test system: Enterococcus; experiment: Antibacterial activity against Enterococcus sp. J 14365/08 incubated for 48 hrs under dark condition by microdilution broth assay; details: J 14365/08, 48 h
[23] = test system: Staphylococcus aureus; experiment: Antibacterial activity against methicillin-resistant Staphylococcus aureus H 5996/08 incubated for 24 hrs under dark condition by microdilution broth assay; format: functional; details: H 5996/08, 24 h; how it was run: as §3
[24] = test system: Staphylococcus epidermidis; experiment: Antibacterial activity against Staphylococcus epidermidis H 6966/08 incubated for 48 hrs under dark condition by microdilution broth assay; format: functional; details: H 6966/08, 48 h; how it was run: as §1
[25] = test system: Staphylococcus aureus; experiment: Antibacterial activity against Staphylococcus aureus CCM 4516/08 incubated for 24 hrs under dark condition by microdilution broth assay; format: functional; details: CCM 4516/08, 24 h; how it was run: as §1
[26] = test system: Escherichia coli; experiment: Antibacterial activity against Escherichia coli CCM 4517 incubated for 24 hrs under dark condition by microdilution broth assay; format: functional; details: CCM 4517, 24 h; how it was run: as §1

SMILES	MIC [1] [µM]	MIC [2] [µM]	Activity [3]	Activity [4]	MIC [5] [µM]	MIC [6] [µM]	solubility [7]	Activity [8]	Activity [9]	MIC [10] [µM]	MIC [11] [µM]	MIC [12] [µM]	Activity [13]	MIC [14] [µM]	MIC [15] [µM]	MIC [16] [µM]	MIC95 [17] [µM]	MIC95 [18] [µM]	MIC95 [19] [µM]	MIC95 [20] [µM]	also measured
COc1ccc(NC(=O)CN2C(=O)CSC2=S)cc1	500 (≈ 148 µg/mL)	1000 (≈ 296 µg/mL)	inactive	inactive	1000 (≈ 296 µg/mL)	500 (≈ 148 µg/mL)	Soluble	inactive	inactive	1000 (≈ 296 µg/mL)	500 (≈ 148 µg/mL)	500 (≈ 148 µg/mL)	inactive	> 1000	500 (≈ 148 µg/mL)	1000 (≈ 296 µg/mL)	–	–	–	–	–
NNC(=O)c1ccncc1 [ISONIAZID]	0.5 (≈ 0.0686 µg/mL)	> 250	–	–	> 250	8 (≈ 1.1 µg/mL)	–	–	–	1 (≈ 0.137 µg/mL)	> 250	4 (≈ 0.549 µg/mL)	–	> 250	> 250	16 (≈ 2.19 µg/mL)	–	–	–	–	–
Cc1ccc(OC(=O)CN2C(=O)CSC2=S)cc1	1000 (≈ 281 µg/mL)	1000 (≈ 281 µg/mL)	inactive	inactive	1000 (≈ 281 µg/mL)	1000 (≈ 281 µg/mL)	Soluble	inactive	inactive	1000 (≈ 281 µg/mL)	1000 (≈ 281 µg/mL)	1000 (≈ 281 µg/mL)	inactive	1000 (≈ 281 µg/mL)	1000 (≈ 281 µg/mL)	1000 (≈ 281 µg/mL)	–	–	–	–	–
O=C(CN1C(=O)/C(=C/c2ccccn2)SC1=S)Nc1ccc(Cl)cc1	> 250	> 250	inactive	inactive	> 250	> 250	Soluble	inactive	inactive	> 250	> 250	> 250	inactive	> 250	> 250	> 250	> 125	> 125	> 125	> 125	MIC95 [21]: 125 µM (≈ 48.7 µg/mL); MIC95 [22]: > 125 µM; MIC95 [23]: > 125 µM; MIC95 [24]: > 125 µM; MIC95 [25]: > 125 µM; MIC95 [26]: > 125 µM
O=C(CN1C(=O)/C(=C/c2cc(Br)ccc2O)SC1=S)Nc1ccc(Cl)cc1	32 (≈ 15.5 µg/mL)	500 (≈ 242 µg/mL)	inactive	inactive	> 500	250 (≈ 121 µg/mL)	Soluble	inactive	inactive	62.5 (≈ 30.2 µg/mL)	> 500	125 (≈ 60.5 µg/mL)	inactive	500 (≈ 242 µg/mL)	500 (≈ 242 µg/mL)	500 (≈ 242 µg/mL)	500 (≈ 242 µg/mL)	> 500	500 (≈ 242 µg/mL)	500 (≈ 242 µg/mL)	MIC95 [21]: 500 µM (≈ 242 µg/mL); MIC95 [22]: 500 µM (≈ 242 µg/mL); MIC95 [23]: 500 µM (≈ 242 µg/mL); MIC95 [24]: 500 µM (≈ 242 µg/mL); MIC95 [25]: 500 µM (≈ 242 µg/mL); MIC95 [26]: > 500 µM
O=C(CN1C(=O)CSC1=S)Nc1ccc(C(F)(F)F)cc1	500 (≈ 167 µg/mL)	> 1000	inactive	inactive	1000 (≈ 334 µg/mL)	1000 (≈ 334 µg/mL)	Soluble	inactive	inactive	1000 (≈ 334 µg/mL)	1000 (≈ 334 µg/mL)	1000 (≈ 334 µg/mL)	inactive	> 1000	1000 (≈ 334 µg/mL)	1000 (≈ 334 µg/mL)	–	–	–	–	–
